Screening data deposited in PubChem by The Scripps Research Institute Molecular Screening Center.
Compounds with a hit are over-represented: about 3% of the library has one in this group of screens.
HTR1A agonist – human 5-HT1a receptor agonists, primary screen, cell-based, CHO, Ga15 NFAT-bla reporter. actives 0.56% (n = 65,000). CHO 5-HT1a Ga15 NFAT-bla reporter, FRET ratio; 0% basal, 100% maximal reference agonist. activation, % at 10 µM. 5-hydroxytryptamine receptor 1A (Homo sapiens), P08908;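 active = activation above the screen-wide mean activation plus 3 SD, cut at about 19% in these data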
5-HT1A blocker – human 5-HT1a receptor antagonists, primary screen, cell-based, CHO, Ga15 NFAT-bla reporter. 5-hydroxytryptamine receptor 1A (Homo sapiens), P08908. CHO 5-HT1a Ga15 NFAT-bla reporter, antagonist mode. inhibition, % at 10 µM. actives 0.68% (n = 62,000). AID 612, 2007;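 active = inhibition above the mean of all tested compounds plus 3 SD, cut at about 43% in these data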;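 note: receptor stimulated by 5-CT agonist at 100 nM near EC80; beta-lactamase reporter measured by ratiometric fluorescence of a cleavable substrate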
S1P1 ag-PAM – S1P1 agonists and agonism potentiators, primary screen, cell-based, primary and confirmation screens, CRE-bla reporter. Sphingosine 1-phosphate receptor 1 (Homo sapiens), P21453. S1P1 CRE-bla cells, forskolin, beta-lactamase FRET, potentiator mode; S1P1 agonist co-added at EC20, 2 nM; 100% = saturating reference agonist, 0% = basal. activation, % at 9.5 µM. actives 0.57% (n = 56,000). AID 449, 2006;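 active = activation above a cutoff set at the mean activation of all tested compounds plus 3 SD, cut at about 54% in these data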;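 note: forskolin at 4 µM as EC80 and the EC20 agonist is SEW2871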
S1P3 agonist – human S1P3 receptor agonists, primary screen, cell-based, primary and confirmation, NFAT-BLA reporter; actives 0.1% (n = 60,000); Sphingosine 1-phosphate receptor 3 (Homo sapiens), Q99500; S1P3 NFAT-BLA reporter cells, agonism, FRET ratio; relative to 1 µM S1P, basal subtracted; activation, % at 4.5 µM;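 active = activation above the screen-wide mean plus 3 SD, cut at about 4.5% in these data, passing the limit was not always enough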
Target sequence (Q99500 whole entry, looked up): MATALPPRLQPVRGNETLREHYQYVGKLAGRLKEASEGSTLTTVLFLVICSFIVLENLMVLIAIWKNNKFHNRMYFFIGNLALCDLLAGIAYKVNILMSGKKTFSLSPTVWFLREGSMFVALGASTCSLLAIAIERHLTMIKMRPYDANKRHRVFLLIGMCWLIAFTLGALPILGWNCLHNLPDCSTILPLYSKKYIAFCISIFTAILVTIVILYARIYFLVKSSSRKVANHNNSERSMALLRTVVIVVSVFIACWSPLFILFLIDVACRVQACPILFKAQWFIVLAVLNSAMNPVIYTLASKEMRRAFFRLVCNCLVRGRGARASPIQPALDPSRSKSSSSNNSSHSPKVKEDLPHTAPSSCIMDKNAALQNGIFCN
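Assay system: stable CHO line with human S1P3, Gα16, NFAT-BLA reporter; Detection: FRET β-lactamase substrate fluorescence, excitation 405 nm, 460/535 nm emission ratio, background-subtracted; Read-out: percent activation versus median 1 µM S1P response, basal-subtracted, per plate; Incubation: cells plated overnight, compound 4 h 37 °C, substrate 2 h RT.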
HTR1E antagonist – 5-HT1E receptor antagonists, primary screen, cell-based, HTS. 5-hydroxytryptamine receptor 1E (Homo sapiens), P28566. CHO 5-HT1E Ga15 NFAT-bla reporter, FRET, antagonist. inhibition, % at 6 µM. actives 0.99% (n = 65,000). AID 571, 2007;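 active = inhibition above a set limit, the mean inhibition across every tested compound plus 3 SD, cut at about 29% in these data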;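 note: signal is the 460 over 535 nm emission ratio of beta-lactamase substrate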
5HT1E ag – 5-HT1E receptor agonists, primary screen, cell-based, HTS | actives 0.69% (n = 65,000) | activation, % at 6 µM | AID 574, 2007 | CHO 5-HT1E Ga15 NFAT-bla reporter, FRET; 0% DMSO wells, 100% control agonist wells | 5-hydroxytryptamine receptor 1E (Homo sapiens), P28566;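 active = activation above a set limit, the screen-wide mean activation plus 3 SD, cut at about 8.5% in these data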
Large screens that a line does not name were inactive.

CCC(=O)Nc1nonc1-c1nc2ccccc2n1Cc1ccc(Cl)c(Cl)c1	none
CCCCN(CC)CCNC(=O)CN(C)S(=O)(=O)c1ccc2c(c1)c(=O)n(C)c(=O)n2C	none
CCOC(=O)c1cccc(NC(=O)C2CCCN(S(=O)(=O)c3c(C)n[nH]c3C)C2)c1 (stereo not given)	none
CCCn1c(NC(=O)c2cccc(S(=O)(=O)N3CCCC3)c2)nc2ccccc21	5-HT1A blocker 50, S1P1 ag-PAM 74
Cc1ccc2c(c1)NC(=O)C(CC(=O)NCCCN1CCN(c3cc(C)ccc3C)CC1)O2 (stereo not given)	5-HT1A blocker 47
CCOC(=O)c1ccc2nc(NC(=O)c3cccs3)sc2c1	none (no result: S1P1 ag-PAM, S1P3 agonist)
N#Cc1c(NC(=O)CSc2nc(-c3ccco3)cc(C(F)(F)F)n2)sc2c1CCCC2	none
O=C(NC1CCC(NC(=O)C2CCCO2)CC1)C1CCCO1 (stereo not given)	none
CCCCSc1nc(N)c(C#N)c(-c2cccs2)c1C#N	HTR1E antagonist 31.9 (no result: 5-HT1A blocker)
COc1ccc(CNc2oc(COc3ccccc3)nc2C#N)cc1	none (no result: S1P1 ag-PAM, S1P3 agonist)
COc1cccc(NC(=O)CSc2ncnc3c2oc2ccccc23)c1	HTR1E antagonist 31.2
O=C(c1ccc2c(c1)OCO2)N(c1ccc(F)cc1)C1C=CS(=O)(=O)C1 (stereo not given)	none
Cc1cc(/C=c2/sc3nc4ccccc4n3c2=O)c(C)n1-c1ccccn1	S1P1 ag-PAM 101.3 (no result: 5-HT1A blocker)
Cc1ccc(Nc2cc(C)nn2-c2nc(C)cc(=O)[nH]2)cc1	5-HT1A blocker 61, HTR1E antagonist 74
COc1ccccc1N1CCN(C(=O)N2CCOCC2)CC1	none
COc1ccccc1-c1cc(C(F)(F)F)nc(S(=O)(=O)CCCC(=O)NC(C)C)n1	HTR1E antagonist 48.0
Cn1c(=O)[nH]c(=O)c2c1nc(Sc1nc3ccccc3s1)n2Cc1ccccc1	none
O=C(NCc1ccco1)C(c1cccs1)N(C(=O)Cc1cccs1)c1ccccc1 (stereo not given)	5-HT1A blocker 52
O=C(Nc1nnc(-c2ccc3c(c2)CCCC3)o1)C1COc2ccccc2O1 (stereo not given)	none
COc1ccc(-c2nc(CS(=O)CC(=O)NCc3ccco3)c(C)o2)cc1OC (stereo not given)	HTR1E antagonist 29.2
CC(=O)C1=C(C)NC(SCC(=O)c2cc(Cl)ccc2Cl)=C(C#N)C1c1ccco1 (stereo not given)	HTR1E antagonist 31.2
N=c1c(S(=O)(=O)c2ccc(Cl)cc2)cc2c(=O)n3ccccc3nc2n1CCN1CCOCC1	HTR1A agonist 24
Brc1ccc(CSc2nnc(-c3ccccn3)n2Cc2ccco2)cc1	5-HT1A blocker 65 (no result: S1P1 ag-PAM, S1P3 agonist)
Cn1c2ccc(Cl)cc2c2nc3ccccc3nc21	HTR1E antagonist 37.1
CCSc1nc2c(c(=O)n1Cc1ccccc1)SC(C)C2 (stereo not given)	none
c1csc(-c2csc3nc(CN4CCOCC4)nc(NCc4ccc5c(c4)OCO5)c23)c1	5-HT1A blocker 52
O=c1nc(C(F)(F)F)nc2ccccn12	HTR1A agonist 21 (no result: S1P1 ag-PAM)
O=C(c1ccccc1)c1cc2ccccc2o1	none
CCc1ncc(C(O)c2cccc(OC)c2OC)n1C (stereo not given)	none
Cc1ccc(Nc2nc(N3CCOCC3)nc(N3CCOCC3)n2)cc1	none
O=C(O)C1CSCN1S(=O)(=O)c1cccc2nsnc12 (stereo not given)	5HT1E ag 9.7 (no result: 5-HT1A blocker)
C=CCc1ccccc1OCC(O)CN1CCN(c2ccc(OC)cc2)CC1 (stereo not given)	5-HT1A blocker 81.2
N=c1c(C(=O)NCc2ccco2)cc2c(=O)n3ccccc3nc2n1Cc1ccc(Cl)cc1	HTR1A agonist 27, S1P3 agonist 4.8
CCCCOc1ccc(S(=O)(=O)Nc2cccnc2)cc1	S1P1 ag-PAM 84.6
COc1ccccc1CNC(=O)c1nnc(Cc2ccc(Cl)cc2)o1	HTR1A agonist 19.5
CCN1C=C(C(=O)OC)C(c2cccc(C)c2)C(C(=O)OC)=C1	HTR1A agonist 20.4 (no result: S1P1 ag-PAM, S1P3 agonist)
N#CC1=C2SCC(O)(c3ccccc3)N2C(=O)CC1c1cccs1 (stereo not given)	HTR1E antagonist 34
N#Cc1nc(COc2ccc(Cl)cc2)oc1NCc1ccc2c(c1)OCO2	5-HT1A blocker 52 (no result: S1P1 ag-PAM, S1P3 agonist)
c1ccc2c(c1)[nH]c1nc(SCCN3CCOCC3)nnc12	none (no result: S1P1 ag-PAM)
O=C(CSc1nnc(Cc2cccs2)n1Cc1ccco1)Nc1cc(Cl)cc(Cl)c1	5-HT1A blocker 45.6
Cc1cc(/C=N/n2cnnc2)c(C)n1-c1cccc(Cl)c1	none
COc1ccccc1N1CCN(CC(O)c2ccc3cc[nH]c3c2)CC1 (stereo not given)	5-HT1A blocker 87.2
COC(=O)c1ccc(-n2nnnc2SCC(=O)Nc2cc(OC)ccc2OC)cc1	none
CCC(C)(C)n1nnnc1C(c1ccc(O)c(OC)c1)N1CCN(c2nc3ccccc3s2)CC1 (stereo not given)	5HT1E ag 24.9
O=C(COc1ccc(Cl)cc1Cl)Nc1ccc(Cl)cn1	none
CC(C)CNc1nc2c(c(=O)n(C)c(=O)n2C)n1Cc1cccc(Br)c1	none (no result: 5-HT1A blocker)
CCNc1nc(N)c(C(=O)c2ccc(Cl)s2)s1	5-HT1A blocker 56
Cc1nnc2ccc(N3CCC(C(N)=O)(N4CCCCC4)CC3)nn12	none
COc1ccccc1N1CCN(CCNC(=O)Nc2cccc(C)c2C)CC1	HTR1A agonist 40.5
Cc1cc(C)nc(N2CCN(c3nc(C)nc4c3oc3ccccc34)CC2)n1	none (no result: S1P1 ag-PAM, S1P3 agonist)
COc1cccc(C2C=C(c3cccs3)Nc3ncnn32)c1OC (stereo not given)	HTR1E antagonist 30
COc1ccc2[nH]c3ccccc3c2c1	none
Nn1cc(-c2ccccc2)nc1SCC(=O)N1CCN(S(=O)(=O)c2ccc(Cl)cc2)CC1	none
Cc1nc(NC2=NCN(Cc3cccnc3)CN2)nc2c(C)cccc12	none
CC1=C(C(=O)OC2CCCCCC2)C(c2ccc(C)o2)C2=C(CCCC2=O)N1 (stereo not given)	none
CCOC(=O)N1CCN(CC(O)c2ccc3cc[nH]c3c2)CC1 (stereo not given)	none
COc1ccc(Cn2nnnc2C(c2cccs2)N2CCN(c3ccccc3)CC2)cc1 (stereo not given)	5-HT1A blocker 43.9
